Measurements collected from several papers.
Lines come from different studies, so protocols differ. Converted amounts (≈) assume the structure as drawn.
Organism: Staphylococcus epidermidis

| Compound | effect on | technique | strain | time | measurement | result |
| --- | --- | --- | --- | --- | --- | --- |
| CCOC(=O)c1c(N)csc1-c1cn(-c2ccccc2)nc1-c1ccc(C)cc1 | microbial killing | broth dilution |  |  | MBC | 0.125 µg/mL (≈ 0.31 µM) |
| CO[C@@H](C(N)=O)[C@H](NC(=O)c1ccc(NC(=O)c2ccc(C#N)cc2)cc1)C(=O)Nc1ccc(C(=O)Nc2ccc(C(=O)Nc3ccc(C(=O)O)cc3)c(O)c2OC(C)C)cc1 | microbial growth |  | DSM28765 |  | MIC | ≤ 0.03 µg/mL |
| O=C(O)CN1C(=O)/C(=C/c2ccc(-c3ccc(N(c4ccccc4)c4ccccc4)cc3)c3ccccc23)SC1=S | microbial killing | broth dilution | ATCC12228 |  | MBC | 1000 µg/mL (≈ 1750 µM) |
| O=C(O)c1cn(C2CC2)c2cc(N3CCNCC3)c(F)cc2c1=O | microbial killing | broth dilution |  |  | MBC | 0.5 µg/mL (≈ 1.51 µM) |
| O=C1NC(=S)S/C1=C\c1ccc(-c2ccc(N(c3ccccc3)c3ccccc3)cc2)c2ccccc12 | microbial growth | broth dilution | ATCC12228 |  | MIC | 1000 µg/mL |
| O=S(=O)(O)c1cc(O)c(N=Nc2ccc3ccccc3c2O)c2ccccc12 | microbial growth | broth dilution |  | 24 h | MIC50 | 63 µM (≈ 24.8 µg/mL) |
| N#CC(=Cc1ccccc1O)C1=NC(=O)C(=Cc2cn(-c3ccccc3)nc2-c2ccccc2)S1 | microbial killing | broth dilution |  |  | MBC | 0.25 µg/mL (≈ 0.527 µM) |
| O=[N+]([O-])c1ccc(-c2nc3cccc(O)c3[nH]2)o1 | microbial killing |  |  |  | MBC | 1 µg/mL (≈ 4.08 µM) |
| O=C(O)c1cn(C2CC2)c2cc(N3CCNCC3)c(F)cc2c1=O | microbial growth |  | DSM28765 |  | MIC | 0.25 µg/mL |
| O=C(O)c1cn(C2CC2)c2cc(N3CCNCC3)c(F)cc2c1=O | microbial growth | broth dilution | ATCC12228 |  | MIC | 0.49 µg/mL |
| CC(C)Oc1c(NC(=O)c2ccc(NC(=O)[C@H](CC(N)=O)NC(=O)c3ccc(NC(=O)c4ccc(C#N)cn4)cc3)cc2)ccc(C(=O)Nc2ccc(C(=O)O)cc2)c1O | microbial growth |  | DSM28765 |  | MIC | 1 µg/mL |
| CN(C)[C@@H]1C(O)=C(C(N)=O)C(=O)[C@@]2(O)C(O)=C3C(=O)c4c(O)cccc4[C@@](C)(O)[C@H]3C[C@@H]12 | microbial growth | broth dilution | 12228 |  | MIC | 100 µM |
| CC(C)Oc1c(NC(=O)c2ccc(NC(=O)c3ccc(NC(=O)[C@H](CC(N)=O)NC(=O)c4ccc(NC(=O)c5ccc(C#N)cn5)cc4)cc3)c(OC(C)C)c2O)ccc(C(=O)O)c1O | microbial growth |  | DSM28765 |  | MIC | ≤ 0.03 µg/mL |
| O=C1NC(=S)N/C1=C\c1ccc(-c2ccc(N(c3ccccc3)c3ccccc3)cc2)c2ccccc12 | microbial growth | broth dilution | ATCC12228 |  | MIC | > 1000 µg/mL |
